# Reference: PMC2229322 (The Journal of General Physiology, 1996)
# What was measured:
# [1] = test system: 391C Shaker K+ channel with intact N-type inactivation (Sh +); assay: N-type inactivation of intact; type: cell-based, Drosophila; settings: for effect of 391C modification on N-type inactivation current: voltage jump -80 to 0 mV, 50 ms, complete modification (Fig. 2)
# Outline: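 Inside-out patches from HEK293 cells expressing channels with intact N-terminus, stepped -80 to 0 mV. Inactivation gate removed by internal trypsin perfusion. Traces normalised to the mean current of the last 20 ms after trypsin. Ag+ 20 nM for 2 min applied; completeness checked by pulsing at 0.25 Hz.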
# [2] = target: E395C mutant Shaker K+ channel (Drosophila melanogaster, UniProt P08510, C301S/C308S/DEL6-46/E395C/T449V); assay: Sensitivity of E395C to internal open channel blockers; type: cell-based; settings: internal open channel blocker
# [3] = test system: 382C ShA Shaker K+ channel; assay: Chemical modification of 382C; type: cell-based, Drosophila; settings: vs 381C, toward more positive voltages (Fig. 7 C and E)
# [4] = test system: 381C ShA Shaker K+ channel; assay: Chemical modification of 381C; type: cell-based, Drosophila; settings: for slope (time constant x [MTSET]) of current reduction: 381C
# Outline: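 Inside-out patches from transfected HEK293 cells; […] to 0 mV from -100 mV holding. Computer-controlled reagent pulses of 1 or 2 s began ~500 ms after step onset; sampled 5 kHz, filtered 1 kHz. Time axis normalised to reagent concentration; current reduction fitted to single exponentials. Frequency runs alternated -100 with 0 or +60 mV, equal time at each.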
# [5] = test system: 391C ShA Shaker K+ channel; assay: Rate of chemical modification of 391C; type: cell-based, Drosophila; settings: MTSET
# [6] = test system: cysteine mutants (380-398) of the S4-S5 linker, ShA Shaker K+ channel; assay: Chemical modification of cysteine mutants of the S4-S5 linker; type: cell-based, Drosophila; settings: positions with large current reduction
# Outline: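 Cysteine-substituted channels in inside-out patches from transfected HEK293 cells, pH 7.4 solutions. Thiol reagents applied internally; completeness of modification followed by pulsing at 0.25 Hz. Conditions: MMTS 2 mM, 1 min; Ag+ 20 nM, 2 min; MTSEA 100 µM, 30 s.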
# [7] = test system: Shaker K+ channel; settings: intracellular application; ref Choi et al., 1991; cited from earlier work
# [8] = test system: K+ channels; assay: Test of perfusion change by TEA blockade; type: cell-based; settings: internal TEA; reflects time course of solution change by perfusion system
# Outline: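 Rapid internal solution exchange on excised patches via a computer-controlled solenoid perfusion system. Exchange speed assessed by applying TEA.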
# [9] = Net charge of ball peptides; type: physicochemical; settings: COOH terminal amidated, NH2 terminal positively charged
# [10] = test system: NH2-terminal deletion mutant Shaker K+ channel; settings: ref Zagotta et al., 1990; cited from earlier work
compound,measurement,setting,value
"[Ag+] [Ag+, silver]",additional effect of 391C modification on tethered ball,[1]; Ag+ 20 nM for 2 min (Fig. 2),additional ef- fect on the association rate
same,effect of 391C modification on N-type inactivation current,[1],increase in the steady- state current level without much change in the peak current
"CCCCCCCCCC[N+](CC)(CC)CC [C10-TEA, de- cyltriethylammonium]",affinity of E395C mutant compared with wild-type channel,[2],reduced fourfold
"CSS(C)(=O)=O [MMTS, Methyl methanethiosulfonate]",effect of 391C modification on N-type inactivation current,[1],increase in the steady- state current level without much change in the peak current
"C[N+](C)(C)CCSS(C)(=O)=O [MTSET, [(2-trimethylammoniuin)ethyl]methanethiosulfonate]",shift of voltage dependence of gating and modification for 382C,[3],~ 50 mV
same,effect of 391C modification on N-type inactivation current,[1],parallel increase of the steady state and the peak current
same,rate of modification of 381C with rapidly switching stimulus,"[4]; 50 10-ms pulses vs 5 100-ms pulses, -100 to 0 mV",about threefold faster
same,slope (time constant x [MTSET]) of current reduction,"[4]; MTSET, 0 mV (Fig. 7B)",0.33 mM·s
same,slope (time constant x [MTSET]) of current reduction,"[4]; MTSET, -120 mV (Fig. 7B)",2.47 mM·s
same,current reduction by modification of 381C,"[4]; MTSET, Fig. 7 A and B",> 80%
same,total current after modification of A391C,[5],no reduction in the total current
same,voltage dependence of modification rate of 391C,[5]; Fig. 6C,higher at positive voltages
same,reactivity of positions 389 and 397,[6],only very slowly reactive
"CC[N+](CC)(CC)CCSS(C)(=O)=O [MTSTEA, [(2-triethylammonium)ethyl] methanethiosulfonate]",effect of 391C modification on N-type inactivation current,[1],qualitatively similar results
"CC[N+](CC)(CC)CC [TEA, tetraethylammonium]",effect on N-type inactivation,[7],slows down N-type inactivation
same,time constant of TEA blockade observed,[8],~ 10 ms
same,affinity of E395C mutant compared with wild-type channel,[2],reduced fourfold
MAAVAGLYGLGEDRQHRKKQ [Shaker ball peptide],net charge,[9],+3
same,reconstitution of fast inactivation by intracellular application,[10],effectively reconsti- tuted
Trypsin,effect of removing the inactivation gate,[1]; 0.0025% trypsin perfused on inside-out patch (Fig. 2A),larger non-inactivated current level
